The campaign covered roughly 330,000 compounds. About 2,000 (0.61%) were called active. This is one part of a sample in which actives are shown more often than they occur. A number with no mark means an inactive call.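 The calls were made as follows: active = inhibition above that plate's mean sample inhibition plus 3 SD (cut at about 26% in these data); inactive = the rest.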
Assay: ATP-evoked calcium signal inhibitors, parental CHO, primary screen, counter-screen for OX1R antagonist project, cell-based, fluorescence, Fluo-8 calcium dye (AID 463079);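 also: 0% = ATP-challenged DMSO wells and 100% = DMSO wells without ATP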
Conditions: parental CHO-K1, ATP-induced calcium, Fluo-8 fluorescence; at 5.6 µM; hits give high values
Method in brief: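 Material: parental CHO cells / Compound: single nominal dose of 5.6 µM per compound / Signal: Fluo-8 fluorescence / Replicates: singlicate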

In the case of C=CCC1(CC=C)CCCN1C(=O)c1cc(COc2ccc(-n3cncn3)cc2)on1, the inhibition is reported as 66.2% (active).
With Cc1ccccc1OCC(=O)Nc1ccc(N2CCN(C(=O)C(C)C)CC2)c(Cl)c1 the inhibition was 29.7% (active).
With CC1=C/C(=N\OS(=O)(=O)c2ccccc2)C=CC1=O the inhibition was 46% (active).
With COc1ccccc1Oc1ccc(S(=O)(=O)Nc2cccnc2)cc1 the inhibition was 36.9% (active).
For CN(c1ccccc1)c1ccc(/C=c2\s/c(=C(/C#N)C(=O)C(C)(C)C)n(Cc3ccco3)c2=O)cc1, the inhibition was 47.5% (active).
With CCCCn1c(SCc2ncc(-c3ccccc3)o2)nc2cc(S(N)(=O)=O)ccc21 the inhibition was 36.6% (active).
With c1ccc2c(c1)OCC(CNc1ncnc3nc[nH]c13)O2 (stereo unspecified) the inhibition was 76% (active).
In the case of CCC(=O)Nc1ccc(C(=O)CSc2nnc(CNc3ccc(Cl)cc3)o2)cc1OC, the inhibition is reported as 39.8% (active).
For CN(C)c1ccc(C(CC(=O)O)C(=O)O)cc1 (stereo unspecified), the inhibition was 26.3% (active).
In the case of Cn1nc(C(F)(F)F)c(C(=O)Nc2cccc(C(F)(F)F)c2)c1SCc1ccc(Cl)cc1, the inhibition is reported as 56.3% (active).
In the case of COc1cc(SC#N)ccc1N=Cc1c(C)[nH]n(-c2ccc(C)cc2)c1=O, the inhibition is reported as 96.8% (active).
In the case of CC1(C)CC(N2CCN(C(c3ccccc3)c3ccccc3)CC2)=CC(=[N+]2CCCCC2)C1, the inhibition is reported as 29.5% (active).
For CN(C)S(=O)(=O)c1ccc(Oc2ccc(S(=O)(=O)N(C)C)cc2)cc1, the inhibition was 53.5% (active).
With Cn1nccc1C(=O)NC1CCCc2c1cnn2-c1ccc(F)cc1F (stereo unspecified) the inhibition was 45.4% (active).
In the case of Cn1nccc1C(=O)NC1CCCc2c1cnn2-c1ccccc1F (stereo unspecified), the inhibition is reported as 48.7% (active).
With COc1ccc(C(=O)NC2CCCc3c2cnn3-c2cccc(C)c2C)c(OC)n1 (stereo unspecified) the inhibition was 40.4% (active).
For COc1ccc(CNc2ncnc3ccccc23)cc1, the inhibition was 30% (active).
In the case of CCn1nccc1C(=O)Nc1ccc(S(=O)(=O)NC23CC4CC(CC(C4)C2)C3)cc1, the inhibition is reported as 61% (active).
For O=[N+]([O-])/C=C/c1ccc2c(ccn2Cc2ccccc2)c1, the inhibition was 42% (active).

Point of comparison: O=C(Nc1ccc(S(=O)(=O)Nc2ncccn2)cc1)C12CC3CC(CC(C3)C1)C2, inhibition -8.7%. Against it:
- O=C(c1cc(COc2ccc(F)c(F)c2)on1)N1CCOCC1 — higher, -5.07%
- CCn1ccnc1CN(C)C(=O)c1cc(COc2ccc(-n3cncn3)cc2)on1 — lower, -9.68%
- COC(=O)c1cc(Oc2ccc(S(=O)(=O)N3CCOCC3)cc2[N+](=O)[O-])cc(C(=O)OC)c1 — higher, -3.52%
- N#C/C(=C\c1ccccc1)c1n[nH]c(Cn2cncn2)n1 — lower, -15.2%
- CC(NC(=O)C1CCCN(S(=O)(=O)c2ccc(-n3cnnn3)cc2)C1)c1ccc(F)cc1 (stereo unspecified) — lower, -12.5%
- CCC(=O)N1CCN(c2ccccc2NC(=O)COc2cccc(C)c2C)CC1 — lower, -26.9%
- Cc1ccccc1OCC(=O)Nc1ccc2c(c1)ncn2C — higher, 17.8%
- CC(C)(C)n1cnnc1Sc1ccc([N+](=O)[O-])cn1 — lower, -10.8%
- Cc1nc2ccc(NC(=S)N3CCC(C)CC3)cc2nc1C — lower, -10.7%
- NNC(=O)CNC(c1ccccc1)c1cc(Cl)ccc1NC(=O)c1ccccc1 (stereo unspecified) — lower, -31.4%
- Cc1cc(C)c(C)c(S(=O)(=O)Nc2cccnc2)c1C — lower, -11.2%
- COc1ccc(S(=O)(=O)Nc2cccnc2)c(Cl)c1Cl — higher, -1.47%
- O=C(C1CC(=O)N(c2ccc(F)cc2)C1)N1CCN(c2ccccc2)CC1 (stereo unspecified) — higher, -3.64%
- CCOC(=O)C1CCN(CC(=O)Nc2ccc(OC)c(S(=O)(=O)N3CCCCC3)c2)CC1 — lower, -13.3%
- CCCCSc1nnc2c(n1)OC=Nc1ccccc1-2 — higher, -1.35%
- CCOC(=O)Cn1c(=O)oc2cc(S(=O)(=O)N(C)Cc3ccco3)ccc21 — higher, 4.07%
- CCCCn1c(SCC(=O)N2CCC(C(=O)OCC)CC2)nc2cc(S(N)(=O)=O)ccc21 — lower, -21.9%
- CCCCn1c(SCC(=O)N2CCCC2=O)nc2cc(S(N)(=O)=O)ccc21 — higher, -0.51%
- Cc1nnc(C)c2c(C)n(N)c(C)c12 — higher, 4.12%
- S=C(NCC1COc2ccccc2O1)Nc1ccc(Br)cc1 (stereo unspecified) — higher, 1.75%
- c1ccc(-c2cc3c(NCC4COc5ccccc5O4)ncnc3s2)cc1 (stereo unspecified) — higher, 2.37%
- COc1ccc(NC(=O)CC2SC(N3CCCCC3)=NC2=O)cc1OC (stereo unspecified) — higher, -5.72%
- COc1cc(C(=O)NCc2nnc(SCC(=O)c3ccc(Cl)cc3)o2)cc(OC)c1OC — lower, -35.5%
- CCOC(=O)CSc1nnc(CNc2ccc(F)cc2)o1 — higher, 7.59%
- CCCCCCCNC(=O)C1(CC2CC(c3cccc(Br)c3)=NO2)CCN(C(=O)c2cc(OCC)c(OCC)c(OCC)c2)CC1 (stereo unspecified) — lower, -43.7%
- CC1C/C(=N/NC(=O)c2cccs2)CC(C)(C)C1 (stereo unspecified) — higher, 5.84%
- O=C(CN1C(=O)NC(Cc2c[nH]c3ccccc23)C1=O)Nc1ccccc1C(F)(F)F (stereo unspecified) — higher, -8.55%
- CC(C)(C)C(=O)NNC(=O)c1ccc(Oc2cc(Cl)cc(Cl)c2)o1 — higher, 0.38%
- CC(=O)NC(CC(=O)O)c1ccc(F)cc1 (stereo unspecified) — higher, 14.5%
- CC(C)CNC(=O)C(=O)Nc1ccc(N(C)C)cc1 — higher, -6.25%
- COC(=O)Cn1c(=NC(=O)c2cc(OC)c(OC)c(OC)c2)sc2cc(OC)ccc21 — higher, -4.35%
- CN(C)/C=C(/C(=O)c1ccc(Cl)c(Cl)c1)c1nnnn1-c1ccccc1 — higher, 4.24%
- CCc1ccc(CN(C)C(=O)CCc2nnc(-c3ccc(-c4ccccc4)cc3)o2)nc1 — higher, 2.52%
- COc1ccc(Cl)cc1-n1c(C)cc(C(=O)OCC(=O)N2CC(=O)Nc3ccccc32)c1C — lower, -26.4%
- O=C(O)CSc1c2c(nc3cc(C(=O)Nc4cccc(C(F)(F)F)c4)ccc13)CCCC2 — higher, -7.81%
- COC(=O)c1ccccc1Sc1c(/C=N/OCc2ccc(Cl)cc2)c(C(F)(F)F)nn1C — higher, -7.11%
- Cc1ccc(-n2[nH]c(C)c(/C=N/NC(=O)c3cccc([N+](=O)[O-])c3)c2=O)cc1C — higher, -2.1%
- O=C(NNC(=O)c1cnccc1C(F)(F)F)c1ccc(Cl)cc1 — higher, -3%
- O=C1CC(N2CCN(C(c3ccccc3)c3ccccc3)CC2)C(=O)N1 (stereo unspecified) — lower, -12.9%
- Oc1ccccc1CN1CCN(C(c2ccccc2)c2ccccc2)CC1 — lower, -33.9%
- CC(C)CC(CCc1ccccc1)OS(N)(=O)=O (stereo unspecified) — lower, -9.01%
- CC(C(=O)c1ccc(-c2ccccc2)cc1)[n+]1cccc(Br)c1 (stereo unspecified) — higher, -2.14%
- Cc1cc(C)c(-c2c(O)c3ccccc3n(C)c2=O)c(C)c1 — higher, -6.96%
- CCOC(=O)Cc1cc(=O)[nH]c(=O)[nH]1 — higher, -1.68%
- COc1ccc(S(=O)(=O)N(C)CC(=O)N2CCCC2)cc1 — higher, 0.64%
- CN(C)S(=O)(=O)c1ccc(NC(=O)N2CCOCC2)cc1 — lower, -16.7%
- CN(C(=O)CC1C(=O)NCCN1Cc1ccc(F)cc1Cl)C1CCCCC1 (stereo unspecified) — lower, -17.1%
- Cc1ccc(S(=O)(=O)N(Cc2cc3ccccc3[nH]c2=O)CC2CCCO2)cc1 (stereo unspecified) — lower, -27.8%
- COCCN(C(=O)CCC(=O)Nc1nccs1)C(C(=O)NCCC(C)C)c1ccc(F)cc1 (stereo unspecified) — lower, -13%
- Cc1cc(C(=O)NC2CC(C)(C)Cc3c2cnn3-c2ccccc2)n[nH]1 (stereo unspecified) — lower, -10.2%
- CC(=O)NCC(=O)NC1CCCc2c1cnn2-c1ccccc1F (stereo unspecified) — higher, 10.8%
- COC(=O)c1ccc(C(=O)NC2CC(C)(C)Cc3c2cnn3-c2ccc(F)cc2)nc1 (stereo unspecified) — lower, -9.97%
- Cc1cc(C(=O)NC2CCCc3c2cnn3-c2cccc(C)c2C)c(C)o1 (stereo unspecified) — higher, 2.39%
- COc1ccc(C(=O)NC2CC(C)(C)Cc3c2cnn3-c2ccccc2C)o1 (stereo unspecified) — lower, -22.6%
- CC1(C)Cc2c(cnn2-c2cccc(F)c2)C(NC(=O)c2cc[n+]([O-])cc2)C1 (stereo unspecified) — higher, -5.88%
- COCCCNC(=O)CN1C(=O)CSc2ccc(S(=O)(=O)N3CCOCC3)cc21 — lower, -10.9%
- COc1ccc(S(=O)(=O)N2CCOCC2)cc1NC(=O)COc1ccccc1 — higher, -8.66%
- CCOc1cc(N2CCOCC2)c(OCC)cc1NC(=O)C1=NN(c2cccc(C)c2)C(=O)CC1 — lower, -30.7%
- CSC1=NC2(C)CCCCC2C12C=CC(=O)C=C2 (stereo unspecified) — higher, -8.36%
- Cc1cc(Cl)c2oc(C(=O)N(C)C(C)c3ccccn3)c(C)c2c1 (stereo unspecified) — lower, -25.6%
- Cc1cc2oc(=O)cc(-c3ccccc3)c2c(C)c1-c1ccc(OC(F)(F)F)cc1 — lower, -24%
- C/C(=N\NC(=O)Cc1ccccc1[N+](=O)[O-])c1cccnc1 — higher, -2.78%
- COc1cccc(CNc2nc(C(F)(F)F)nc3ccccc23)c1 — lower, -21.9%
- COc1ccc(CNc2nccs2)cc1 — higher, -0.35%
- O=C(Nc1cccc(F)c1)N1C2CCC1CC(O)(c1cccnc1)C2 (stereo unspecified) — higher, -8.22%
- COc1cc(NC(=O)CCNC(=O)Cn2ccc3ccccc3c2=O)cc(OC)c1OC — higher, 0.46%
- Cc1cc(C(F)F)n2nc(C(=O)Nc3ccc(S(=O)(=O)NC45CC6CC(CC(C6)C4)C5)cc3)nc2n1 — higher, -7.46%
- COc1ccccc1CNS(=O)(=O)c1c(C)[nH]c(C)c1C(=O)N1CCCCC1 — higher, -7.23%
- Cc1ccc(S(=O)(=O)N(CC(=O)N2CCc3ccccc3C2)c2cccc(Cl)c2)cc1 — lower, -23.4%
- COC(=O)Cn1cc(/C=C/[N+](=O)[O-])c2ccccc21 — lower, -9.14%
- O=C(Cn1ccc2cc(S(=O)(=O)N3CCCC3)ccc21)NCc1ccccc1 — higher, -3.13%
